Laboratory results as given in ChEMBL document CHEMBL3232894, “Discovery of AMG 925, a FLT3 and CDK4 dual kinase inhibitor with preferential affinity for the activated state of FLT3” (J Med Chem, 2014).
Calls of active or inactive are those of the source. The calls are words filed in the database; no cut-off is given here.

Experiments:
[1] = Clearance in iv dosed rat; assay type: ADME, organism-based; details: in vivo
Method in brief: (§1)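 Intravenous and oral (gavage, solution) PK in rat, dog and cynomolgus monkey. The rat vehicle for both routes was water/acetate/tween at pH 4, 96/3/1 (v/v/v). Dog and monkey iv doses used 40% PG aqueous solution at pH 2, and their oral doses used 20% captisol aqueous solution.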

CYP3A4 = CYP3A4 (Homo sapiens, UniProt P08684); assay: Inhibition of CYP3A4 (unknown origin) at 3 uM; assay type: ADME
Chain of CYP3A4 (P08684 whole entry): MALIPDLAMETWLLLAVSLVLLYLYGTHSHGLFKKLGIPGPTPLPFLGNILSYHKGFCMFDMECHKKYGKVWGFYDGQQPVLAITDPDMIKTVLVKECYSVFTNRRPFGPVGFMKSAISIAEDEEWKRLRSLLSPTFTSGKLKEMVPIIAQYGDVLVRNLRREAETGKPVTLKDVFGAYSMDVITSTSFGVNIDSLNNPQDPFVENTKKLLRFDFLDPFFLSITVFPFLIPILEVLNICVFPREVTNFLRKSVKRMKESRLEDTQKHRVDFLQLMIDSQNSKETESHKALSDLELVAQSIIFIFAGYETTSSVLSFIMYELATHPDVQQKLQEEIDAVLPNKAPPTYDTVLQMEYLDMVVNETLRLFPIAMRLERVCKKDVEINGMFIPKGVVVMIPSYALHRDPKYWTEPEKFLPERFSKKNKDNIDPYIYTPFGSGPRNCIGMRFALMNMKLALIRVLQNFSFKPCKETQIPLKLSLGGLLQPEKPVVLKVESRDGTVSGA

MOLM-13 = assay: Antiproliferative activity against human MOLM13 cells harboring FLT3 ITD mutant assessed as incorporation of [3H]thymidine into DNA after 72 hrs by beta-plate counting analysis; assay type: functional, cell-based
[2] = Antiproliferative activity against Rb-negative human MDA-MB-436 cells assessed as incorporation of [3H]thymidine into DNA after 72 hrs by beta-plate counting analysis; assay type: functional
Cytochrome P450 3A4 = Cytochrome P450 3A4 (Homo sapiens, UniProt P08684); assay: Inhibition of CYP3A4 (unknown origin); assay type: ADME
Chain of Cytochrome P450 3A4 (P08684 whole entry): as above

[3] = target: Voltage-gated inwardly rectifying potassium channel KCNH2 (Homo sapiens, UniProt Q12809); assay: Binding affinity to human ERG
Chain of Voltage-gated inwardly rectifying potassium channel KCNH2 (Q12809 whole entry, the tested form may be a part): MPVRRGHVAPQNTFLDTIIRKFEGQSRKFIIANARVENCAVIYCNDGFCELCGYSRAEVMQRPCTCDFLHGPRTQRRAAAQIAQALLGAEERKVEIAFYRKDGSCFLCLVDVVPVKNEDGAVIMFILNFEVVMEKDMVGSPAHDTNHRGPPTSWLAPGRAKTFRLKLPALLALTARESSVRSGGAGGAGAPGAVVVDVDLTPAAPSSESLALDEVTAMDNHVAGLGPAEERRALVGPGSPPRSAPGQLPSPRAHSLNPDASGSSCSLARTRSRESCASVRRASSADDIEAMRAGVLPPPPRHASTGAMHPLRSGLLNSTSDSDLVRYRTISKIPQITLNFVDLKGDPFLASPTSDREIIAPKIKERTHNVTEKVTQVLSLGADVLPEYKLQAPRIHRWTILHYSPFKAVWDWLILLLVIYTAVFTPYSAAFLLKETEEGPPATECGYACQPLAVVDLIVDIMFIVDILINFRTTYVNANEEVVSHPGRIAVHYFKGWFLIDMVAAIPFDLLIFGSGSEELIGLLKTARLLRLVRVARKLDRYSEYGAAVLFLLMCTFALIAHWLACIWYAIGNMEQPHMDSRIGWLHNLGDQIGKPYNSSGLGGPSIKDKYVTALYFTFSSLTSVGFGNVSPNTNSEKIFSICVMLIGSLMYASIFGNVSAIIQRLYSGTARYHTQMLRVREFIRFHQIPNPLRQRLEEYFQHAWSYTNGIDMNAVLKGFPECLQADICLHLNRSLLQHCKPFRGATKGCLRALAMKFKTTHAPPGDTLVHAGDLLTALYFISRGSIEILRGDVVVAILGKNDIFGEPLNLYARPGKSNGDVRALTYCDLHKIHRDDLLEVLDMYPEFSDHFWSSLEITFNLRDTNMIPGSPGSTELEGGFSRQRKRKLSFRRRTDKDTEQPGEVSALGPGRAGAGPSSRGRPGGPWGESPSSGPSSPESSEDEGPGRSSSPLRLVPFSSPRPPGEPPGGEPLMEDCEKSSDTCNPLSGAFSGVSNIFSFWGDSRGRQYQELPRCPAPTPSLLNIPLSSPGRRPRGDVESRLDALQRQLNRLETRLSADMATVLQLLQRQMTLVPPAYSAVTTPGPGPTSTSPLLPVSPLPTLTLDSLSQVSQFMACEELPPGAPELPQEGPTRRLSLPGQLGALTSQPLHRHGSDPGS

[4] = target: T1, Receptor-type tyrosine-protein kinase FLT3 (Homo sapiens, UniProt P36888); assay: Inhibition of GST-fused human FLT3 cytoplasmic domain (amino acids 564 to 993) using Ulight-JAK1 as substrate after 1 hr by TR-FRET assay
T1 sequence (P36888 whole entry): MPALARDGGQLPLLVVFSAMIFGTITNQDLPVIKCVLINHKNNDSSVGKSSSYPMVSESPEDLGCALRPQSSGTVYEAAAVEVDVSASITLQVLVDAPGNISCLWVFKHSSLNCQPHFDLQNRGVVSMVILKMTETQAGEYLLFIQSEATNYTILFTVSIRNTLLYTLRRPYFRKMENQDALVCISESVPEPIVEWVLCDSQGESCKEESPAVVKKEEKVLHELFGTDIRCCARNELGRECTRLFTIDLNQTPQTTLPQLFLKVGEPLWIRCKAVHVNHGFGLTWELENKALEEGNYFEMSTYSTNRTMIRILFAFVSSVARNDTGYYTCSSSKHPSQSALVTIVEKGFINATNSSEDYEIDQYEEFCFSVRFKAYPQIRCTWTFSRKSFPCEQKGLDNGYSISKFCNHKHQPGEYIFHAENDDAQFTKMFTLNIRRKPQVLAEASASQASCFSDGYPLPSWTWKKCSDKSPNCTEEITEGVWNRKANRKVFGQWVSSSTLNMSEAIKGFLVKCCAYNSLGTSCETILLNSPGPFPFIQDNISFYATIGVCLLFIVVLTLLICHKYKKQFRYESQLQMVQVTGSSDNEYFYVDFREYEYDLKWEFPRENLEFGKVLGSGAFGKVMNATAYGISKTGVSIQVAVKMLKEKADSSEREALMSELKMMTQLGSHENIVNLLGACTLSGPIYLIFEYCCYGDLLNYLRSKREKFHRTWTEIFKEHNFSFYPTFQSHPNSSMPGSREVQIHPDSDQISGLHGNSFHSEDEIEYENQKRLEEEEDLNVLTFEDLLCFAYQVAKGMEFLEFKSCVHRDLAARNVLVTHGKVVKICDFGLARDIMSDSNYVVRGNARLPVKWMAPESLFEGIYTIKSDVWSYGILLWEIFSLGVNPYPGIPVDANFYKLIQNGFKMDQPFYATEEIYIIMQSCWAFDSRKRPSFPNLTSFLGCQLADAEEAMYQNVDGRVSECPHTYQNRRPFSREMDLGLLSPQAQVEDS

[5] = target: Cyclin-dependent kinase 1/cyclin B1 (Homo sapiens, UniProt P06493); assay: Inhibition of CDK1/cyclin B (unknown origin) using histone H1 as substrate after 60 mins by scintillation counting analysis in presence of [r-33P]ATP; assay type: protein-complex assay
Chain of Cyclin-dependent kinase 1/cyclin B1 (P06493 whole entry): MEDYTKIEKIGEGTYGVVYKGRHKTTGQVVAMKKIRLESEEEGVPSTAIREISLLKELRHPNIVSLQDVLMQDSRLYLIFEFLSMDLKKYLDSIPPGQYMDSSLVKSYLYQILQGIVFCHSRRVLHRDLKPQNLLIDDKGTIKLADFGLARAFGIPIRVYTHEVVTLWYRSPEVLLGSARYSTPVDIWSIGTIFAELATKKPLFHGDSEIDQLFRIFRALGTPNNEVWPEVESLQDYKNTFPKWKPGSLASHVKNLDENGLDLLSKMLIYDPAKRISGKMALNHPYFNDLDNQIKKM
Chain of Cyclin-dependent kinase 1/cyclin B1 (P14635 whole entry, further chain): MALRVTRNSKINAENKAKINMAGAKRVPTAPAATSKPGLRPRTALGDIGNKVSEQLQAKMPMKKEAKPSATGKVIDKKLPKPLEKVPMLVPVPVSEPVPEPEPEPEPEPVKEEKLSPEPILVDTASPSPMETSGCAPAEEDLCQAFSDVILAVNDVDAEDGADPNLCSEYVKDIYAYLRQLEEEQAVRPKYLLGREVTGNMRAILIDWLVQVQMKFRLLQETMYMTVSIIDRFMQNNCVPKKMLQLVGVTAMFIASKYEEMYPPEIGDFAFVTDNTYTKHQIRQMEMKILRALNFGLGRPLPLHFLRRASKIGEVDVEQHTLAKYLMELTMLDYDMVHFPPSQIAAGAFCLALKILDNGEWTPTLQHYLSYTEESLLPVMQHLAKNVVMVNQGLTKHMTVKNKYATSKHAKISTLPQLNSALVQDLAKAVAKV

[6] = target: Cyclin-dependent kinase 4/cyclin D1 (Homo sapiens, UniProt P11802); assay: Inhibition of CDK4/cyclin D1 (unknown origin) using Rb as substrate after 60 mins by scintillation counting analysis in presence of [r-33P]ATP; assay type: protein-complex assay
Chain of Cyclin-dependent kinase 4/cyclin D1 (P11802 whole entry): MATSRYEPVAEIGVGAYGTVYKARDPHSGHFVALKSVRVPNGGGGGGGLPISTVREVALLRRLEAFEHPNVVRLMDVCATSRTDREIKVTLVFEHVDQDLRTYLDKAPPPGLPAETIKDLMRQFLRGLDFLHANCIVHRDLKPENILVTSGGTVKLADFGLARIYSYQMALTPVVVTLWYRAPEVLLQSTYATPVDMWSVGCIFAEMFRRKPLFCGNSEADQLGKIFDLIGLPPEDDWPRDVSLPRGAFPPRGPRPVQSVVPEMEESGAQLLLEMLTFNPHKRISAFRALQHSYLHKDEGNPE
Chain of Cyclin-dependent kinase 4/cyclin D1 (P24385 whole entry, further chain): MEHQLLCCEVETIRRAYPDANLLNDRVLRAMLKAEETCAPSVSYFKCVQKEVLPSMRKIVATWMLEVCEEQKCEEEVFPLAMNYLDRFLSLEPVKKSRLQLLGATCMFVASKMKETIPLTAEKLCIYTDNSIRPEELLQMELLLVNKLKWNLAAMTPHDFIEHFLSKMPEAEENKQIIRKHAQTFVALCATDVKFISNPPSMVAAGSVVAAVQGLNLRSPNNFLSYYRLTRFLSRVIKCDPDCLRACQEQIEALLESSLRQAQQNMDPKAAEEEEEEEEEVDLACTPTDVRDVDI

COLO 205 = assay: Antiproliferative activity against Rb-positive human COLO205 cells assessed as incorporation of [14C]thymidine into DNA after 72 hrs by beta-plate counting analysis
[7] = Total Cmax in rat at 2 mg/kg, po; assay type: ADME, organism-based; design: dose 2 mg/kg, route oral; details: in vivo
[8] = Oral bioavailability in rat; assay type: ADME, organism-based; details: in vivo; method in brief: as §1
[9] = AUC in rat at 2 mg/kg, po; assay type: ADME, organism-based; design: dose 2 mg/kg, route oral; details: plasma
Mus musculus [10] = assay: Toxicity in po dosed CrTac:NCR-Foxn1nu (NCR) nude mouse xenografted with human MOLM13 cells at dose that causing 100% tumor growth inhibition administered qd for 8 days; assay type: organism-based, MOLM-13; details: in vivo, 192 h
Method in brief: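 Body weight tracked throughout the 8-day once-daily oral study in NCR nude mice carrying MOLM13 xenografts. Doses were 25, 50, 75 and 150 mg/kg, with a vehicle control.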

Homo sapiens = species: Homo sapiens; assay: Selectivity ratio of IC50 for CDK1/cyclin B (unknown origin) to IC50 for CDK4/cyclin D1 (unknown origin)
Tumour [11] = assay: Decrease in Rb phosphorylation at Ser780 in tumor of po dosed CrTac:NCR-Foxn1nu (NCR) nude mouse xenografted with human MOLM13 cells after 24 hrs; assay type: functional, organism-based; details: Neoplasm, MOLM-13
Method in brief: (§2)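 MOLM13 tumor-bearing mice received a single oral dose of 50, 75 or 150 mg/kg. Tumors were harvested at 3, 6 and 24 h, and lysates were assayed for pSTAT5 and pRb. Unbound plasma levels were measured at the same time points. Results are mean ± SEM, n = 3 per group and n = 6 for vehicle.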

Tumour [12] = assay: Decrease in STAT5 phosphorylation at Tyr694 in tumor of CrTac:NCR-Foxn1nu (NCR) nude mouse xenografted with human MOLM13 cells at 150 mg/kg, po after 3 hrs; assay type: functional, organism-based; design: dose 150 mg/kg; details: Neoplasm, MOLM-13; method in brief: as §2
[13] = target: Cyclin-dependent kinase 4 (Homo sapiens, UniProt P11802); assay: Inhibition of CDK4 in human MOLM13 cells assessed as inhibition of Rb phosphorylation at Ser780 after 24 hrs; assay type: cell-based, MOLM-13
Chain of Cyclin-dependent kinase 4 (P11802 whole entry): as the sequence (P11802 whole entry) above

Mus musculus [14] = assay: Unbound Cmax in CrTac:NCR-Foxn1nu (NCR) nude mouse xenografted with human MOLM13 cells at 150 mg/kg, po; assay type: ADME, organism-based, MOLM-13; design: dose 150 mg/kg, route oral; details: in vivo
[15] = target: Receptor-type tyrosine-protein kinase FLT3 (Homo sapiens, UniProt P36888, ITD); assay: Inhibition of FLT3 ITD mutant in human MOLM13 cells assessed as inhibition of STAT5 phosphorylation at Tyr694 after 24 hrs; assay type: cell-based, MOLM-13
[16] = Drug uptake in CrTac:NCR-Foxn1nu (NCR) nude mouse at 150 mg/kg, po after 3 hrs; assay type: ADME, organism-based; design: dose 150 mg/kg, route oral; details: in vivo, read-out: Drug uptake
Method in brief: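 Total plasma drug concentration in mouse PK studies, taken 3 h after a 150 mg/kg oral dose.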

SMILES	clearance [1] [mL/min/kg]	IC50 (MOLM-13) [nM]	IC50 [4] [nM]	IC50 [5] [nM]	IC50 [6] [nM]	IC50 (COLO 205) [nM]	Cmax [7] [nM]	bioavailability [8] [%]	AUC [9] [µM·h]	IC50 [2] [nM]	Activity (Mus musculus [10])	other results
Clc1nccc2c3cnc(Nc4ccc(N5CCNCC5)cn4)nc3n(C3CCCC3)c12	28.3	9	5	3300	4	63				2100		inhibition at 3 µM (CYP3A4): < 10%; IC50 (Cytochrome P450 3A4): > 10000 nM; IC50 [3]: 2000 nM
CN(C)C1CCN(c2ccc(Nc3ncc4c5ccncc5n([C@H]5CC[C@H](C)CC5)c4n3)nc2F)CC1	20	13	0.6	2680	1	16		88		1470	Toxic	
CN(C)C1CCN(c2ccc(Nc3ncc4c5ccncc5n([C@H]5CC[C@H](C)CC5)c4n3)nn2)CC1	10.2	9	4	2200	2	11	130	28	1.57	2150		Ratio IC50 (Homo sapiens): > 1000; inhibition (Tumour [11]): Dose-dependent effect; inhibition (Tumour [12]): inactive; IC50 [13]: 23 nM; fCmax (Mus musculus [14]): 0.024 µM; IC50 [15]: 52 nM; concentration at 3 h [16]: 850 nM

The next compounds have a lower IC50 (MOLM-13) than those just listed; values first:

clearance [1] [mL/min/kg]	IC50 (MOLM-13) [nM]	IC50 [4] [nM]	IC50 [5] [nM]	IC50 [6] [nM]	IC50 (COLO 205) [nM]	Cmax [7] [nM]	bioavailability [8] [%]	AUC [9] [µM·h]	SMILES	IC50 [2] [nM]	Activity (Mus musculus [10])	other results
10	4		1540		9	280	46	3.24	C[C@@H](O)CN(C)C1CCN(c2ccc(Nc3ncc4c5ccncc5n([C@H]5CC[C@H](C)CC5)c4n3)nn2)CC1	910		
9.17	2	0.2	790	3	54		62		COc1nc(Nc2ncc3c4ccncc4n([C@H]4CC[C@H](C)CC4)c3n2)ccc1N1CCC(N(C)C)CC1	1120	Toxic	
